For orientation: pIC50 means the negative decadic logarithm of the IC50, by convention in mol/L. Read a low pIC50 as a large IC50.

Consider 25 compounds from ChEMBL document CHEMBL1135620, “Cyclosporins: structure-activity relationships for the inhibition of the human FPR1 formylpeptide receptor” (J Med Chem, 2002).

The target in this test is T1, fMet-Leu-Phe receptor (Homo sapiens, UniProt P21462).
T1 sequence (P21462 whole entry): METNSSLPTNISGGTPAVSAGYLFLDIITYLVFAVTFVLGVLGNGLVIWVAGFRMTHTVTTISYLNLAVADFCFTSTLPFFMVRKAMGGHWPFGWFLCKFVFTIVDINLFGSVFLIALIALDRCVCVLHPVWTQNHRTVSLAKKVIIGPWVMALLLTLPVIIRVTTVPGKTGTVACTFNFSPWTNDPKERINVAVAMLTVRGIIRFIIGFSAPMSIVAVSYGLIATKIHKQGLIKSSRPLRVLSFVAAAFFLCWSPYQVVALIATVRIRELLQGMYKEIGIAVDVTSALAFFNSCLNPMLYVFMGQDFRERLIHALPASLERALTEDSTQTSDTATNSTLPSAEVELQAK
Kind of test: Inhibitory activity against human formylpeptide receptor (FPR) of human leukemia HL-60 cells. The class given is cell-based. A digest of the protocol: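 HL-60 cells differentiated 48 h with 0.2 mM dibutyryl cAMP, washed, then treated with 5 μM cytochalasin B (5–10 min, 37 °C). Stimulated 10 min with 30 nM f-MLF. N-acetyl-β-D-glucosaminidase release read at 410 nm on p-nitrophenyl substrate after spontaneous-release subtraction. Duplicate wells; IC20/IC50 as mean ± SD of independent experiments.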

pIC50: −log10 of the molar value.

`C/C=C/C[C@@H](C)[C@@H](O)[C@H]1C(=O)N[C@@H](CC)C(=O)N(C)CC(=O)N(C)[C@@H](CC(C)C)C(=O)N[C@@H](C(C)C)C(=O)N(C)[C@@H](CC(C)C)C(=O)N[C@@H](C)C(=O)N[C@H](C)C(=O)N(C)[C@@H](CC(C)C)C(=O)N[C@@H](CC(C)C)C(=O)N(C)[C@@H](C(C)C)C(=O)N1C` had a pIC50 of 5.04.

As for `CC/C=C/C[C@@H](C)[C@@H](O)[C@H]1C(=O)N[C@@H](CC)C(=O)N(C)CC(=O)N(C)[C@@H](Cc2ccccc2)C(=O)N[C@@H](C(C)C)C(=O)N(C)[C@@H](CC(C)C)C(=O)N[C@@H](C)C(=O)N[C@H](C)C(=O)N(C)[C@@H](CC(C)C)C(=O)N(C)[C@@H](CC(C)C)C(=O)N(C)[C@@H](C(C)C)C(=O)N1C`, the negative-log IC50 (pIC50) (hl-60) is less than 5.00.

`C/C=C/C[C@@H](C)[C@@H](O)[C@H]1C(=O)N[C@@H]([C@@H](C)O)C(=O)N(C)CC(=O)N(C)[C@@H](CC(C)C)C(=O)N[C@@H](CC(C)C)C(=O)N(C)[C@@H](CC(C)C)C(=O)N[C@@H](C)C(=O)N[C@H](C)C(=O)N(C)[C@@H](CC(C)C)C(=O)N[C@@H](C)C(=O)N(C)[C@@H](C(C)C)C(=O)N1C` had a negative logarithm of the IC50 (pIC50) of 5.49.

In turn, `C/C=C/C[C@@H](C)[C@@H](O)[C@H]1C(=O)N[C@@H](CC)C(=O)N(C)CC(=O)N(C)[C@@H](CC(C)C)C(=O)N[C@@H](C(C)C)C(=O)N(C)[C@@H](CC(C)C)C(=O)N[C@@H](C)C(=O)N[C@H](C)C(=O)N(C)[C@@H](CC(C)C)C(=O)N(C)[C@@H](CC(C)C)C(=O)N(C)[C@@H](C)C(=O)N1C` showed a pIC50 of 5.60.

`CC/C=C/C[C@@H](C)[C@@H](O)[C@H]1C(=O)N[C@@H](CC)C(=O)N(C)CC(=O)N(C)[C@@H](CC(C)C)C(=O)N[C@@H](C(C)C)C(=O)N(C)[C@@H](CC(C)C)C(=O)N[C@@H](C)C(=O)N[C@H](CCCCN)C(=O)N(C)[C@@H](CC(C)C)C(=O)N(C)[C@@H](CC(C)C)C(=O)N(C)[C@@H](C(C)C)C(=O)N1C` showed a pIC50 of 5.20. Against the preceding compound, the pIC50 is 0.40 log units lower.

The compound `C/C=C/C[C@@H](C)[C@@H](O)[C@H]1C(=O)N[C@@H](CCC)C(=O)N(C)CC(=O)N(C)[C@@H](CC(C)C)C(=O)N[C@@H](CCC)C(=O)N(C)[C@@H](CC(C)C)C(=O)N[C@@H](C)C(=O)N[C@H](C)C(=O)N(C)[C@@H](CC(C)C)C(=O)N(C)[C@@H](CC(C)C)C(=O)N(C)[C@@H](C(C)C)C(=O)N1C` showed a pIC50 of 5.47.

For the compound `C/C=C/C[C@@H](C)[C@@H](O)[C@H]1C(=O)N[C@@H]([C@@H](C)O)C(=O)N(C)CC(=O)N(C)[C@@H](CC(C)C)C(=O)N[C@@H]([C@@H](C)CC)C(=O)N(C)[C@@H](CC(C)C)C(=O)N[C@@H](C)C(=O)N[C@](O)(C(C)C)C(=O)N(C)[C@@H](CC(C)C)C(=O)N[C@@H](CC(C)C)C(=O)N(C)[C@@H](C(C)C)C(=O)N1C`, the pIC50 is 6.12.

Turning to `C/C=C/C[C@@H](C)[C@@H](O)[C@H]1C(=O)N[C@@H]([C@@H](C)O)C(=O)NCC(=O)N(C)[C@@H](CC(C)C)C(=O)N[C@@H](CC(C)C)C(=O)N(C)[C@@H](CC(C)C)C(=O)N[C@@H](C)C(=O)N[C@](O)(C(C)C)C(=O)N(C)[C@@H](CC(C)C)C(=O)N[C@@H](CC(C)C)C(=O)N(C)[C@@H](C(C)C)C(=O)N1C`, the negative-log IC50 (pIC50) was 6.52.

Compound `C/C=C/C[C@@H](C)[C@@H](O)[C@H]1C(=O)N[C@@H](C)C(=O)N(C)CC(=O)N(C)[C@@H](CC(C)C)C(=O)N[C@@H](C(C)C)C(=O)N(C)[C@@H](CC(C)C)C(=O)N[C@@H](C)C(=O)N[C@H](C)C(=O)N(C)[C@@H](CC(C)C)C(=O)N[C@@H](CC(C)C)C(=O)N(C)[C@@H](C(C)C)C(=O)N1C` gave a pIC50 of 5.66. This pIC50 lies 0.86 log units lower than the previous one.

Take `CC/C=C/C[C@@H](C)[C@@H](O)[C@H]1C(=O)N[C@@H](CC)C(=O)N(C)CC(=O)N(C)[C@@H](CC(C)(C)O)C(=O)N[C@@H](C(C)C)C(=O)N(C)[C@@H](CC(C)C)C(=O)N[C@@H](C)C(=O)N[C@H](C)C(=O)N(C)[C@@H](CC(C)C)C(=O)N(C)[C@@H](CC(C)C)C(=O)N(C)[C@@H](C(C)C)C(=O)N1C`: the pIC50 was less than 5.00.

The compound `CC[C@@H]1NC(=O)[C@H](CC2CCCCC2)N(C)C(=O)[C@H](C(C)C)N(C)C(=O)[C@H](CC(C)C)N(C)C(=O)[C@H](CC(C)C)N(C)C(=O)[C@@H](C)NC(=O)[C@H](C)NC(=O)[C@H](CC(C)C)N(C)C(=O)[C@H](C(C)C)NC(=O)[C@H](CC(C)C)N(C)C(=O)CN(C)C1=O` gave a pIC50 of 5.20.

In turn, `CC(C)C[C@H]1C(=O)N[C@@H](C(C)C)C(=O)N(C)[C@@H](CC(C)C)C(=O)N[C@@H](C)C(=O)N[C@H](C)C(=O)N(C)[C@@H](CC(C)C)C(=O)N(C)[C@@H](CC(C)C)C(=O)N(C)[C@@H](C(C)C)C(=O)N(C)[C@@H](CC(C)C)C(=O)N[C@@H](C(C)C)C(=O)N(C)CC(=O)N1C` gave a pIC50 of less than 5.00.

`C/C=C/C[C@@H](C)[C@@H](O)[C@H]1C(=O)N[C@@H]([C@@H](C)O)C(=O)N(C)CC(=O)N(C)[C@@H](CC(C)C)C(=O)N[C@@H](CC(C)C)C(=O)N(C)[C@@H](CC(C)C)C(=O)N[C@@H](C)C(=O)N[C@H](C)C(=O)N(C)[C@@H](CC(C)C)C(=O)N[C@@H](CC(C)C)C(=O)N(C)[C@@H](C(C)C)C(=O)N1C` showed a pIC50 of 6.23.

In the case of `C/C=C/C[C@@H](C)[C@@H](O)[C@H]1C(=O)N[C@@H](CC)C(=O)N(C)CC(=O)N[C@@H]([C@@H](C)CC)C(=O)N[C@@H](C(C)C)C(=O)N(C)[C@@H](CC(C)C)C(=O)N[C@@H](C)C(=O)N[C@H](C)C(=O)N(C)[C@@H](CC(C)C)C(=O)N(C)[C@@H](CC(C)C)C(=O)N(C)[C@@H](C(C)C)C(=O)N1C`, the negative logarithm of the IC50 (pIC50) (hl-60) is less than 5.30.

Consider `CC/C=C/C[C@@H](C)[C@@H](O)[C@H]1C(=O)N[C@@H](C(C)C)C(=O)N(C)CC(=O)N(C)[C@@H](CC(C)C)C(=O)N[C@@H](C(C)C)C(=O)N(C)[C@@H](CC(C)C)C(=O)N[C@@H](C)C(=O)N[C@H](C)C(=O)N(C)[C@@H](CC(C)C)C(=O)N(C)[C@@H](CC(C)C)C(=O)N(C)[C@@H](C(C)C)C(=O)N1C`, for which the pIC50 is less than 5.00.

Turning to `C/C=C/C[C@@H](C)[C@@H](O)[C@H]1C(=O)N[C@@H]([C@@H](C)O)C(=O)N(C)CC(=O)N(C)[C@@H](CC(C)C)C(=O)N[C@@H]([C@@H](C)CC)C(=O)N(C)[C@@H](CC(C)C)C(=O)N[C@@H](C)C(=O)N[C@H](C)C(=O)N(C)[C@@H](CC(C)C)C(=O)N(C)[C@@H](CC(C)C)C(=O)N(C)[C@@H](C(C)C)C(=O)N1C`, the pIC50 was 5.64.

In turn, `CCC[C@@H]1NC(=O)[C@H](CC(C)C)N(C)C(=O)[C@H](C(C)C)N(C)C(=O)[C@H](CC(C)C)N(C)C(=O)[C@H](CC(C)C)N(C)C(=O)[C@@H](C)NC(=O)[C@H](C)NC(=O)[C@H](CC(C)C)N(C)C(=O)[C@H](C(C)C)NC(=O)[C@H](CC(C)C)N(C)C(=O)CN(C)C1=O` had a pIC50 of less than 5.00.

Consider `C/C=C/C[C@@H](C)[C@@H](O)[C@H]1C(=O)N[C@@H](CC)C(=O)N(C)CC(=O)N(C)[C@@H](CC(C)C)C(=O)N[C@@H](C(C)C)C(=O)N(C)[C@@H](CC(C)C)C(=O)N[C@@H](C)C(=O)N[C@H](C)C(=O)N(C)[C@@H](CC(C)C)C(=O)N(C)[C@@H](CC(C)C)C(=O)N[C@@H](C(C)C)C(=O)N1C`, for which the pIC50 is less than 5.00.

As to `CCCCCC[C@H]1C(=O)N[C@@H](CC)C(=O)N(C)CC(=O)N(C)[C@@H](CC(C)C)C(=O)N[C@@H](C(C)C)C(=O)N(C)[C@@H](CC(C)C)C(=O)N[C@@H](C)C(=O)N[C@H](C)C(=O)N(C)[C@@H](CC(C)C)C(=O)N(C)[C@@H](CC(C)C)C(=O)N(C)[C@@H](C(C)C)C(=O)N1C`, the negative logarithm of the IC50 (pIC50) is less than 5.00.

Turning to `C/C=C/C[C@@H](C)[C@@H](O)[C@H]1C(=O)N[C@@H]([C@@H](C)O)C(=O)N(C)CC(=O)N(C)[C@@H](CC(C)C)C(=O)N[C@@H](C(C)C)C(=O)N(C)[C@@H](CC(C)C)C(=O)N[C@@H](C)C(=O)N[C@H](C)C(=O)N(C)[C@@H](CC(C)C)C(=O)N(C)[C@@H](CC(C)C)C(=O)N[C@@H](C(C)C)C(=O)N1C`, the pIC50 was less than 5.00.

Regarding `C/C=C/C[C@@H](C)[C@@H](O)[C@H]1C(=O)N[C@@H](CCC)C(=O)N(C)CC(=O)N(C)[C@@H](CC(C)C)C(=O)N[C@@H](CC(C)C)C(=O)N(C)[C@@H](CC(C)C)C(=O)N[C@@H](C)C(=O)N[C@H](C)C(=O)N(C)[C@@H](CC(C)C)C(=O)N(C)[C@@H](CC(C)C)C(=O)N(C)[C@@H](C(C)C)C(=O)N1C`, the negative-log IC50 (pIC50) is less than 5.00.

`CC(C)C[C@@H]1NC(=O)[C@H](CC(C)C)N(C)C(=O)[C@@](O)(C(C)C)NC(=O)[C@H](C)NC(=O)[C@H](CC(C)C)N(C)C(=O)[C@H](CC(C)C)NC(=O)[C@H](CC(C)C)N(C)C(=O)CN(C)C(=O)[C@H]([C@@H](C)O)NC(=O)[C@H]([C@H](O)[C@H](C)C/C=C/CO)N(C)C(=O)[C@H](C(C)C)N(C)C1=O` showed a pIC50 of 5.83.

`C/C=C/C[C@@H](C)[C@@H](O)[C@H]1C(=O)N[C@@H](CC)C(=O)NCC(=O)N(C)[C@@H](CC(C)C)C(=O)N[C@@H](C(C)C)C(=O)N(C)[C@@H](CC(C)C)C(=O)N[C@@H](C)C(=O)N[C@H](CO)C(=O)N(C)[C@@H](CC(C)C)C(=O)N(C)[C@@H](CC(C)C)C(=O)N(C)[C@@H](C(C)C)C(=O)N1C` showed a negative-log IC50 (pIC50) of less than 5.30.

Regarding `C/C=C/C[C@@H](C)[C@@H](O)[C@H]1C(=O)N[C@@H]([C@@H](C)O)C(=O)N(C)CC(=O)N[C@@H](CC(C)C)C(=O)N[C@@H](CC(C)C)C(=O)N(C)[C@@H](CC(C)C)C(=O)N[C@@H](C)C(=O)N[C@](O)(C(C)C)C(=O)N(C)[C@@H](CC(C)C)C(=O)N[C@@H](CC(C)C)C(=O)N(C)[C@@H](C(C)C)C(=O)N1C`, the negative-log IC50 (pIC50) was 6.25.

`CC/C=C/C[C@@H](C)[C@@H](O)[C@H]1C(=O)N[C@@H](CC)C(=O)N(C)CC(=O)N(C)[C@@H](C(C)C)C(=O)N[C@@H](C(C)C)C(=O)N(C)[C@@H](CC(C)C)C(=O)N[C@@H](C)C(=O)N[C@H](C)C(=O)N(C)[C@@H](CC(C)C)C(=O)N(C)[C@@H](CC(C)C)C(=O)N(C)[C@@H](C(C)C)C(=O)N1C` had a pIC50 of less than 5.30.
